Data on 12 molecules can be found in ChEMBL document CHEMBL1128566, “Inhibition of human neutrophil elastase. 3. An orally active enol acetate prodrug” (J Med Chem, 1995).

Data set [1] is described as follows: Half-life for the conversion of compound to ketone, was examined by 19F NMR spectroscopy in USP-simulated intestinal fluid, at 37 degree Centigrade. Type of data set: ADME. A digest of the protocol: (§1)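 Simulated intestinal fluid at pH 7.5, held at 37 or 50 °C. Half-life taken for conversion of enol acetate to the corresponding ketone.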
Data set [2] can be described thus: Half-life for the conversion of compound to ketone, was examined by 19F NMR spectroscopy in USP-simulated intestinal fluid, at 50 degree Centigrade. The class given is ADME. In short, it runs like this: as §1
The nature of data set [3]: Half-life for the conversion of compound to ketone, was examined by 19F NMR spectroscopy in human blood plasma, at 37 degree Centigrade. The class given is ADME, tissue-based. In short, it runs like this:
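Human blood plasma incubated at 37 °C. Half-life measured for conversion of enol acetate to the corresponding ketone.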

The target in data set [4] is T1, Neutrophil elastase (Homo sapiens, UniProt P08246).
T1 sequence (P08246 whole entry): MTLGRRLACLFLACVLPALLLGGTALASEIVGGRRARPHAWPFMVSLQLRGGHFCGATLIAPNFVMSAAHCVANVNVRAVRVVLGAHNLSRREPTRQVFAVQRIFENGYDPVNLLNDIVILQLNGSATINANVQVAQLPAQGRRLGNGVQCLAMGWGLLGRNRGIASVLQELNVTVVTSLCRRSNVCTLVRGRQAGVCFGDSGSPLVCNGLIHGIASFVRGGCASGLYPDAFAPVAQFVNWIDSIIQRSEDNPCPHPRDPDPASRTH
Briefly: Binding affinity for purified Human neutrophil elastase was determined in the presence of pig liver esterase, in vitro. A digest of the protocol:
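Partially purified HNE assayed with 12.5 units porcine liver esterase added, at a fixed inhibitor level (66 nM, 100 nM, 133 nM or 1.67 μM, depending on compound). Time course followed; Ki taken from the final rate after the enol acetate was fully hydrolysed. Controls: elastase plus substrate, with or without esterase.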

Data set [5] has as its target T1, Neutrophil elastase. The data set is described as follows: Binding affinity for purified Human neutrophil elastase was determined in vitro.
In data set [6] the test system is Cricetinae gen. sp. The data set is described as follows: Ability to inhibit HNE-induced pulmonary hemorrhage, was examined in vivo in hamsters, after administering the compound orally 30 min prior to intratracheal instillation of 25 microg of HNE. Type of data set: functional. In short, it runs like this: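 Hamsters dosed po at various doses 30 min before intratracheal HNE (25 μg). Killed 1 h later; trachea cannulated and lavaged three times with saline (0.04 mL/g). Hemorrhage measured as BAL hemoglobin by spectrophotometry. One-way ANOVA with Dunnett's test against vehicle-treated animals (p ≤ 0.05). ED50 extrapolated from dose-response curves.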

Data set [7] can be described thus: Half-life for the conversion of compound to ketone, was examined by 19F NMR spectroscopy in USP-simulated gastric fluid, at 50 degree Centigrade. Type of data set: ADME. A digest of the protocol: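 Simulated gastric fluid at pH 1.2 and 50 °C, followed for up to 12 h. Conversion of enol acetate to the parent ketone tracked to give a half-life.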

Where only a bound is given, the exact number is not on record here.

The half-life is the time needed for the level to fall by half in the phase considered. The Ki is the equilibrium dissociation constant of an inhibitor or competing ligand from its target. A word on the ED50: it is the dose at which the effect has come halfway, by size or by number of responders. As to `CC(=O)O/C(=C(/NC(=O)[C@@H]1CCCN1C(=O)[C@@H](NC(=O)c1ccc(C(=O)N2CCOCC2)cc1)C(C)C)C(C)C)C(F)(F)C(F)(F)F`, the half-life in data set [1] is 7.3 h; in data set [2] it was 3.1 h; in data set [3], 0.417 h. The Ki in data set [4] was 25 nM; in data set [5] it was over 2000 nM. Also, in data set [6], the ED50 was determined as 9 mg/kg.

For the molecule `CC(C)C(=O)O/C(=C(/NC(=O)[C@@H]1CCCN1C(=O)[C@@H](NC(=O)c1ccc(C(=O)N2CCOCC2)cc1)C(C)C)C(C)C)C(F)(F)C(F)(F)F`, the Ki in data set [4] was found to be 25 nM.

For `CC(C)C(NC(=O)[C@@H]1CCCN1C(=O)[C@@H](NC(=O)c1ccc(C(=O)N2CCOCC2)cc1)C(C)C)C(=O)C(F)(F)F` (some centres not stated), the median effective dose (ED50) in data set [6] was over 50 mg/kg.

As for `CC(=O)O/C(=C(/NC(=O)[C@@H]1CCCN1C(=O)[C@@H](NC(=O)N1CCOCC1)C(C)C)C(C)C)C(F)(F)F`, the values for the Ki in data set [4] and in data set [5] were 150 nM and 6300 nM, respectively.

With `CC(=O)O/C(=C(/NC(=O)[C@@H]1CCCN1C(=O)[C@@H](NC(=O)c1ccc(C(=O)N2CCOCC2)cc1)C(C)C)C(C)C)C(F)(F)F`, the half-life in data set [1] was 2.9 h; in data set [3], 0.25 h; in data set [7] it was 41 h. For the same molecule, the inhibition constant Ki in data set [4] turned out to be 16 nM. In addition, the ED50 in data set [6] was over 75 mg/kg.

Turning to `CC(C)=C(NC(=O)[C@@H]1CCCN1C(=O)[C@@H](NC(=O)c1ccc(C(=O)N2CCOCC2)cc1)C(C)C)C(=O)C(F)(F)C(F)(F)F`, the affinity in data set [5], expressed as Ki, was 8000 nM.

As to `CC(=O)O/C(=C(/NC(=O)[C@@H]1CCCN1C(=O)[C@@H](NC(=O)c1ccc(C(=O)NS(=O)(=O)c2ccc(Cl)cc2)cc1)C(C)C)C(C)C)C(F)(F)F`, the half-life in data set [2] is 1.2 h; in data set [3] it was 0.167 h. For the same molecule, the Ki in data set [4] is 3 nM; in data set [5], 320 nM. This molecule also had an ED50 in data set [6] of over 50 mg/kg.

Regarding `CC(=O)O/C(=C(\NC(=O)[C@@H]1CCCN1C(=O)[C@@H](NC(=O)c1ccc(C(=O)N2CCOCC2)cc1)C(C)C)C(C)C)C(F)(F)C(F)(F)F`, the figures for the half-life in data set [1] and in data set [3] were 6.6 h and 0.667 h, respectively.

The molecule `CC(C)[C@H](NC(=O)c1ccc(C(=O)N2CCOCC2)cc1)C(=O)N1CCC[C@H]1C(=O)NCC(=O)C(F)(F)C(F)(F)F` gave a Ki in data set [5] of 150000 nM.

In data set [6], `CC(C)C(NC(=O)[C@@H]1CCCN1C(=O)[C@@H](NC(=O)c1ccc(C(=O)N2CCOCC2)cc1)C(C)C)C(=O)C(F)(F)C(F)(F)F` (some centres not stated) displayed an ED50 of 15 mg/kg.

Molecule `CC(C)[C@H](NC(=O)OC(C)(C)C)C(=O)N1CCC[C@H]1C(=O)NC(C)(C)C(=O)C(F)(F)C(F)(F)F` yielded a Ki in data set [5] of over 50000 nM.

Turning to `CCC(=O)O/C(=C(/NC(=O)[C@@H]1CCCN1C(=O)[C@@H](NC(=O)c1ccc(C(=O)N2CCOCC2)cc1)C(C)C)C(C)C)C(F)(F)C(F)(F)F`, the Ki in data set [4] amounted to 25 nM.
